Legend:
Assay type in all cases: organism-based
Settings in all cases: in vivo, 168 h
Mus musculus [1] = test: Acute toxicity in Swiss albino mouse assessed as effect on haemoglobin levels at 300 mg/kg, po after 7 days (reference value: 12.29 +/- 0.53 g/dL)
Mus musculus [2] = test: Acute toxicity in Swiss albino mouse assessed as effect on ALKP levels at 1000 mg/kg, po after 7 days (reference value: 219.20 +/- 5.9 U/L)
Mus musculus [3] = test: Acute toxicity in Swiss albino mouse assessed as effect on absolute brain weight at 5 to 1000 mg/kg, po after 7 days
Outline: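 Single acute oral dose of 5, 50, 300 or 1000 mg/kg body weight, with an untreated control group; n=6 mice per group. Animals observed for 7 days for morbidity, mortality, behaviour and body weight. At the end, blood and serum were analysed, and organs were examined grossly with absolute and relative weights. Data are mean±SE; P<0.05 was taken as significant versus control and the lower-dose groups.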

Mus musculus [4] = test: Acute toxicity in Swiss albino mouse assessed as effect on albumin levels at 50 mg/kg, po after 7 days (reference value: 3.53 +/- 0.35 mg/dL)

COc1ccc2c(c1)nc(-c1ccccc1OC)n2Cc1ccccc1OC was tested, and the Activity (Mus musculus [1]) was 11.51 g/dL, the Activity (Mus musculus [2]) was 118.06 U/L and the Activity (Mus musculus [3]) was “Non-Toxic”. The Activity (Mus musculus [4]) was 3.58 mg/dL.
